The source of these data is PMC4715857 (Osteoporosis International, 2015).

Where two headings read alike, the source gives them in different places.

Data set [1] in a line: Plasma ONO-5334 pharmacokinetics. The data set is classed as in vivo, healthy postmenopausal women. The following applies: day 5, 150 mg SRT, morning regimen. In outline:
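Oral sustained-release tablet, 150 mg once daily for 5 days per period, fed. Randomized crossover with ≥10-day washout. Blood taken via IV cannula over 12 h on day 1 and 24 h on day 5, hourly 1–6 h postdose. Plasma solid-phase extracted and assayed by validated LC-MS/MS (LLOQ 0.02 ng/mL). Cmax, Tmax and AUC24h derived noncompartmentally; day-5 morning/evening geometric mean ratios with 90% CI by ANOVA; Tmax by Wilcoxon signed rank test.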

Data set [2] deals with serum CTX-I. Briefly: Serum CTX-I bone resorption marker. The data set is classed as in vivo, healthy postmenopausal women. The following applies: for time over which >60% suppression of CTX-I was sustained: 150-mg SRT for 5 days. A digest of the protocol:
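Serum CTX-I was measured by CrossLaps ELISA. Baseline profile on day −1 via cannula at set clock times over 24 h, ending just before the first dose (08:00 morning, 20:00 evening period). Results expressed as % change from clock-time-matched baseline; 24-h AUE compared morning vs evening by ANCOVA, with post-hoc repeated-measures analysis.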

Data set [3] concerns urinary CTX-I. Briefly: Urinary CTX-I/creatinine bone resorption marker. The data set is classed as in vivo, healthy postmenopausal women. The following applies: 150 mg SRT once daily 5 days. A digest of the protocol:
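Urinary CTX-I was measured by Urine CrossLaps ELISA and normalized to creatinine. Baseline urine was taken on day −1, and postdose urine on days 1 and 5, with collection at 08:00 (morning dosing) or 20:00 (evening dosing). Dosing was 150 mg sustained-release tablet once daily for 5 days, fed. Results expressed as % change from time-matched baseline; 24-h AUE compared by ANCOVA, with post-hoc repeated-measures analysis.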

Data set [4] can be described thus: Safety assessments / adverse events. The format is in vivo, healthy postmenopausal women. The following applies: 150 mg once daily for 5 days per period. A digest of the protocol:
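Each crossover period (5 days' dosing) included clinical laboratory tests, vital signs, 12-lead ECG and physical examination on admission and at follow-up. Vital signs were also taken at baseline, on all treatment days and at discharge. Adverse events were coded with MedDRA version 14.1. Fourteen subjects were in the safety analysis, and data were summarized in SAS.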

For data set [5] the following is noted: 100 mg sustained-release tablet (SRT), morning, repeat administration ref 7, 8; cited from earlier work.
Data set [6] relates to serum CTX-I. The following applies: cited from earlier work; for serum CTX reduction: postmenopausal women.
The test system of a further data set is bone strength. The following applies: ovariectomized rats ref 5; cited from earlier work.
The test system of data set [7] is bone mineral density (BMD). The following applies: postmenopausal women with osteoporosis, 24 months of therapy ref 6; cited from earlier work.
Data set [8] relates to serum CTX-I. The following applies: oral calcitonin, healthy postmenopausal women ref 15; cited from earlier work.
Data set [9] concerns urinary CTX-I. The following applies: 12 weeks of treatment, healthy postmenopausal women ref 30; cited from earlier work.
For a further data set, the system named is bone resorption markers. The following applies: premenopausal women ref 14, cited from earlier work.

In the case of `C[C@@H]1CS/C(=N\NC(=O)C(=O)[C@@H](NC(=O)C2CCCCCC2)C2CCOCC2)N1C` [ONO-5334], the “mean trough plasma concentration” value in data set [1] was determined as 9.4 ng/mL. In addition, the “greater suppression of 24-h serum CTX-I AUE, morning than evening” value with serum CTX-I [2] (150 mg SRT once daily 5 days) is given as 6%. The “duration of impact on bone resorption” value with serum CTX-I [2] (150-mg SRT) is no less than 24 h. The “time of lowest serum CTX-I levels postdose” value in the data set on serum CTX-I [2] (after morning and evening administration) was 8 h. For the same compound, the “plasma ONO-5334 concentration required to produce 60% reduction of serum CTX-I” value with serum CTX-I [2] (day 5, scatter plot of plasma concentration vs serum CTX-I %CFB, both regimens) is no less than 10 ng/mL. Moreover, the “time over which >60% suppression of CTX-I was sustained” value with serum CTX-I [2] (evening administration) worked out at 12 h. Besides, the “CTX-I suppression over 24 h” value with serum CTX-I [2] (morning administration, 150 mg SRT for 5 days) is greater than 60%. In addition, in the data set on serum CTX-I [2] (morning administration), the “time over which >60% suppression of CTX-I was sustained” value worked out at 24 h. Also, the “greater suppression of 24-h urinary CTX-I/creatinine AUE, morning than evening” value with urinary CTX-I [3] came out at 7%. Moreover, in data set [4], the “laboratory safety data, vital signs, electrocardiogram or physical examinations” value is “no clinically relevant” and the safety findings entry was “no safety findings of concern”. In addition, in [5], the mean half-life is 15 h and the “median time to maximum plasma concentration (Tmax)” value is 4 h. For the same compound, the “suppression of serum CTX-I” value in the data set on serum CTX-I [6] is “approximately 60%”. Further, the “effect on bone strength” value with bone strength is reported as “improved bone strength”. Also, in data set [7], the “effect on cortical and trabecular bone mineral density (BMD)” value is “significantly improved”.

For the compound calcitonin [oral calcitonin], in the data set with serum CTX-I [8], the “duration of impact on bone resorption” value is recorded as “about 12 h”.

In the case of `NCCCC(O)(P(=O)(O)O)P(=O)(O)O` [alendronate], the “Serum CTX-I decreases” value in the data set on serum CTX-I [6] (following 30–36 months of therapy ref 28, 29) was 67–70%. Moreover, the “urinary CTX-I reduction” value in the data set on urinary CTX-I [9] was 53%.

For the compound `CC(C)(F)C[C@H](N[C@@H](c1ccc(-c2ccc(S(C)(=O)=O)cc2)cc1)C(F)(F)F)C(=O)NC1(C#N)CC1` [odanacatib], the “suppression of serum CTX-I” value in the data set on serum CTX-I [6] is recorded as “approximately 60%”. Moreover, the “continuous reductions of serum CTX-I” value in the data set on serum CTX-I [6] (postmenopausal women with low BMD, following 5 years of treatment ref 4) is on record as 55%. Besides, the “reductions of serum CTX-I” value in the data set with serum CTX-I [6] (postmenopausal women with low BMD, once-weekly, most of the first year of treatment ref 25) is greater than 60%. For the same compound, the “serum CTX reduction” value in the data set on serum CTX-I [6] (single or repeated doses for 3 weeks ref 23, 24) is reported as 62–66%.

`CCCN1CCN(c2ccc(C(=O)NC3(C(=O)NCC#N)CCCCC3)cc2)CC1` [balicatib]: the “serum CTX reduction” value with serum CTX-I [6] (1-year study ref 22) was 61%.

Consider `[Ca]` [elemental calcium, calcium], for which the “effect on bone resorption” value with bone resorption markers (1000 mg at bedtime) is “suppressed nighttime increases of bone resorption”; in the data set with bone resorption markers (1000 mg, morning administration) it was “no effect”.
